Reference: ChEMBL document CHEMBL4715736, “Identification of anticancer agents based on the thieno[2,3-b]pyridine and 1H-pyrazole molecular scaffolds” (2016)

tested on: SF-295; experiment: Growth inhibition of human SF-295 cells assessed as cell growth at 10 uM incubated for 48 hrs by sulforhodamine B assay relative to control; type: functional; settings: read-out: Activity
Summary of the method: (§1)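 Run by the NCI Developmental Therapeutics Program as part of its 60-line human tumour panel. Each compound tested at a single 10 µM dose. Growth expressed as % relative to untreated control cells (100%).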

SMILES	growth at 10 µM
CN1CCc2nc3sc(C(N)=O)c(N)c3c(-c3cccs3)c2C1	10%

tested on: MOLT-4; experiment: Growth inhibition of human MOLT-4 cells assessed as cell growth at 10 uM incubated for 48 hrs by sulforhodamine B assay relative to control; type: functional; settings: read-out: Activity
Summary of the method: (§2)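 Submitted to the NCI Developmental Therapeutics Program for the NCI60 human tumour cell line panel. First screen at a single 10 µM concentration. Read-out is growth relative to untreated control cells set at 100%.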

SMILES	growth at 10 µM
CN1CCc2nc3sc(C(N)=O)c(N)c3c(-c3cccs3)c2C1	9%

tested on: UACC-62; experiment: Growth inhibition of human UACC-62 cells assessed as cell growth at 10 uM incubated for 48 hrs by sulforhodamine B assay relative to control; type: functional; settings: read-out: Activity; summary of the method: as §1

SMILES	growth at 10 µM
CN1CCc2nc3sc(C(N)=O)c(N)c3c(-c3cccs3)c2C1	-21%

tested on: NCI-H460; experiment: Growth inhibition of human NCI-H460 cells assessed as cell growth at 10 uM incubated for 48 hrs by sulforhodamine B assay relative to control; type: functional; settings: read-out: Activity; summary of the method: as §2

SMILES	growth at 10 µM
CN1CCc2nc3sc(C(N)=O)c(N)c3c(-c3cccs3)c2C1	6%

tested on: A549; experiment: Growth inhibition of human A549/ATCC cells assessed as cell growth at 10 uM incubated for 48 hrs by sulforhodamine B assay relative to control; type: functional; settings: read-out: Activity
Summary of the method: (§3)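 NCI Developmental Therapeutics Program NCI60 panel. Compounds that were active in the 10 µM one-dose screen went on to dose–response testing. Growth at each concentration is expressed relative to untreated control (100%). GI50 (concentration giving 50% of maximal inhibition of proliferation) and TGI (concentration giving total growth inhibition) were derived from the curves.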

SMILES	growth at 10 µM
CN1CCc2nc3sc(C(N)=O)c(N)c3c(-c3cccs3)c2C1	13%

tested on: OVCAR-3; experiment: Growth inhibition of human OVCAR-3 cells assessed as cell growth at 10 uM incubated for 48 hrs by sulforhodamine B assay relative to control; type: functional; settings: read-out: Activity; summary of the method: as §1

SMILES	growth at 10 µM
CN1CCc2nc3sc(C(N)=O)c(N)c3c(-c3cccs3)c2C1	-22%

tested on: NCI-H226; experiment: Growth inhibition of human NCI-H226 cells assessed as cell growth at 10 uM incubated for 48 hrs by sulforhodamine B assay relative to control; type: functional; settings: read-out: Activity; summary of the method: as §2

SMILES	growth at 10 µM
CN1CCc2nc3sc(C(N)=O)c(N)c3c(-c3cccs3)c2C1	11%

tested on: A498; experiment: Growth inhibition of human A498 cells assessed as cell growth at 10 uM incubated for 48 hrs by sulforhodamine B assay relative to control; type: functional; settings: read-out: Activity; summary of the method: as §3

SMILES	growth at 10 µM
CN1CCc2nc3sc(C(N)=O)c(N)c3c(-c3cccs3)c2C1	-15%

tested on: HOP-62; experiment: Growth inhibition of human HOP-62 cells assessed as cell growth at 10 uM incubated for 48 hrs by sulforhodamine B assay relative to control; type: functional; settings: read-out: Activity; summary of the method: as §2

SMILES	growth at 10 µM
CN1CCc2nc3sc(C(N)=O)c(N)c3c(-c3cccs3)c2C1	1%

tested on: CCRF-CEM; experiment: Growth inhibition of human CCRF-CEM cells assessed as cell growth at 10 uM incubated for 48 hrs by sulforhodamine B assay relative to control; type: functional; settings: read-out: Activity; summary of the method: as §3

SMILES	growth at 10 µM
CN1CCc2nc3sc(C(N)=O)c(N)c3c(-c3cccs3)c2C1	10%

tested on: UACC-257; experiment: Growth inhibition of human UACC-257 cells assessed as cell growth at 10 uM incubated for 48 hrs by sulforhodamine B assay relative to control; type: functional; settings: read-out: Activity; summary of the method: as §1

SMILES	growth at 10 µM
CN1CCc2nc3sc(C(N)=O)c(N)c3c(-c3cccs3)c2C1	10%

tested on: MDA-MB-468; experiment: Growth inhibition of human MDA-MB-468 cells assessed as cell growth at 10 uM incubated for 48 hrs by sulforhodamine B assay relative to control; type: functional; settings: read-out: Activity; summary of the method: as §2

SMILES	growth at 10 µM
CN1CCc2nc3sc(C(N)=O)c(N)c3c(-c3cccs3)c2C1	-35%

tested on: HCT-15; experiment: Growth inhibition of human HCT-15 cells assessed as cell growth at 10 uM incubated for 48 hrs by sulforhodamine B assay relative to control; type: functional; settings: read-out: Activity; summary of the method: as §2

SMILES	growth at 10 µM
CN1CCc2nc3sc(C(N)=O)c(N)c3c(-c3cccs3)c2C1	10%

tested on: HL-60(TB); experiment: Growth inhibition of human HL-60(TB) cells assessed as cell growth at 10 uM incubated for 48 hrs by sulforhodamine B assay relative to control; type: functional; settings: read-out: Activity
Summary of the method: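 Screened by the NCI Developmental Therapeutics Program on its panel of 60 human tumour cell lines. Compounds were first tested at a single 10 µM dose, and compounds active there went to dose-response curves. Growth is expressed relative to untreated control (100%). GI50 (50% of maximal proliferation inhibition) and TGI (total growth inhibition) were derived from the dose-response data.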

SMILES	growth at 10 µM
CN1CCc2nc3sc(C(N)=O)c(N)c3c(-c3cccs3)c2C1	-18%

tested on: NCI-H322M; experiment: Growth inhibition of human NCI-H322M cells assessed as cell growth at 10 uM incubated for 48 hrs by sulforhodamine B assay relative to control; type: functional; settings: read-out: Activity; summary of the method: as §2

SMILES	growth at 10 µM
CN1CCc2nc3sc(C(N)=O)c(N)c3c(-c3cccs3)c2C1	15%

tested on: SF-539; experiment: Growth inhibition of human SF-539 cells assessed as cell growth at 10 uM incubated for 48 hrs by sulforhodamine B assay relative to control; type: functional; settings: read-out: Activity; summary of the method: as §1

SMILES	growth at 10 µM
CN1CCc2nc3sc(C(N)=O)c(N)c3c(-c3cccs3)c2C1	-18%

tested on: MDA-MB-435; experiment: Growth inhibition of human MDA-MB-435 cells assessed as cell growth at 10 uM incubated for 48 hrs by sulforhodamine B assay relative to control; type: functional; settings: read-out: Activity; summary of the method: as §2

SMILES	growth at 10 µM
CN1CCc2nc3sc(C(N)=O)c(N)c3c(-c3cccs3)c2C1	10%

tested on: SN12C; experiment: Growth inhibition of human SN12C cells assessed as cell growth at 10 uM incubated for 48 hrs by sulforhodamine B assay relative to control; type: functional; settings: read-out: Activity; summary of the method: as §1

SMILES	growth at 10 µM
CN1CCc2nc3sc(C(N)=O)c(N)c3c(-c3cccs3)c2C1	11%

tested on: RXF 393; experiment: Growth inhibition of human RXF 393 cells assessed as cell growth at 10 uM incubated for 48 hrs by sulforhodamine B assay relative to control; type: functional; settings: read-out: Activity; summary of the method: as §1

SMILES	growth at 10 µM
CN1CCc2nc3sc(C(N)=O)c(N)c3c(-c3cccs3)c2C1	-43%

tested on: NCI/ADR-RES; experiment: Growth inhibition of human NCI/ADR-RES cells assessed as cell growth at 10 uM incubated for 48 hrs by sulforhodamine B assay relative to control; type: functional; settings: read-out: Activity; summary of the method: as §2

SMILES	growth at 10 µM
CN1CCc2nc3sc(C(N)=O)c(N)c3c(-c3cccs3)c2C1	19%

tested on: M14; experiment: Growth inhibition of human M14 cells assessed as cell growth at 10 uM incubated for 48 hrs by sulforhodamine B assay relative to control; type: functional; settings: read-out: Activity; summary of the method: as §2

SMILES	growth at 10 µM
CN1CCc2nc3sc(C(N)=O)c(N)c3c(-c3cccs3)c2C1	11%

tested on: SNB-75; experiment: Growth inhibition of human SNB-75 cells assessed as cell growth at 10 uM incubated for 48 hrs by sulforhodamine B assay relative to control; type: functional; settings: read-out: Activity; summary of the method: as §1

SMILES	growth at 10 µM
CN1CCc2nc3sc(C(N)=O)c(N)c3c(-c3cccs3)c2C1	-10%

tested on: IGROV-1; experiment: Growth inhibition of human IGROV-1 cells assessed as cell growth at 10 uM incubated for 48 hrs by sulforhodamine B assay relative to control; type: functional; settings: read-out: Activity; summary of the method: as §2

SMILES	growth at 10 µM
CN1CCc2nc3sc(C(N)=O)c(N)c3c(-c3cccs3)c2C1	18%

tested on: PC-3; experiment: Growth inhibition of human PC-3 cells assessed as cell growth at 10 uM incubated for 48 hrs by sulforhodamine B assay relative to control; type: functional; settings: read-out: Activity; summary of the method: as §1

SMILES	growth at 10 µM
CN1CCc2nc3sc(C(N)=O)c(N)c3c(-c3cccs3)c2C1	21%

tested on: Hs-578T; experiment: Growth inhibition of human Hs-578T cells assessed as cell growth at 10 uM incubated for 48 hrs by sulforhodamine B assay relative to control; type: functional; settings: read-out: Activity; summary of the method: as §2

SMILES	growth at 10 µM
CN1CCc2nc3sc(C(N)=O)c(N)c3c(-c3cccs3)c2C1	6%

tested on: HOP-92; experiment: Growth inhibition of human HOP-92 cells assessed as cell growth at 10 uM incubated for 48 hrs by sulforhodamine B assay relative to control; type: functional; settings: read-out: Activity; summary of the method: as §2

SMILES	growth at 10 µM
CN1CCc2nc3sc(C(N)=O)c(N)c3c(-c3cccs3)c2C1	-4%

tested on: SK-MEL-28; experiment: Growth inhibition of human SK-MEL-28 cells assessed as cell growth at 10 uM incubated for 48 hrs by sulforhodamine B assay relative to control; type: functional; settings: read-out: Activity; summary of the method: as §1

SMILES	growth at 10 µM
CN1CCc2nc3sc(C(N)=O)c(N)c3c(-c3cccs3)c2C1	-2%

tested on: U-251; experiment: Growth inhibition of human U-251 cells assessed as cell growth at 10 uM incubated for 48 hrs by sulforhodamine B assay relative to control; type: functional; settings: read-out: Activity; summary of the method: as §1

SMILES	growth at 10 µM
CN1CCc2nc3sc(C(N)=O)c(N)c3c(-c3cccs3)c2C1	10%

tested on: HCT-116; experiment: Growth inhibition of human HCT-116 cells assessed as cell growth at 10 uM incubated for 48 hrs by sulforhodamine B assay relative to control; type: functional; settings: read-out: Activity; summary of the method: as §2

SMILES	growth at 10 µM
CN1CCc2nc3sc(C(N)=O)c(N)c3c(-c3cccs3)c2C1	6%

tested on: SK-MEL-5; experiment: Growth inhibition of human SK-MEL-5 cells assessed as cell growth at 10 uM incubated for 48 hrs by sulforhodamine B assay relative to control; type: functional; settings: read-out: Activity; summary of the method: as §1

SMILES	growth at 10 µM
CN1CCc2nc3sc(C(N)=O)c(N)c3c(-c3cccs3)c2C1	-25%

tested on: KM12; experiment: Growth inhibition of human KM12 cells assessed as cell growth at 10 uM incubated for 48 hrs by sulforhodamine B assay relative to control; type: functional; settings: read-out: Activity; summary of the method: as §2

SMILES	growth at 10 µM
CN1CCc2nc3sc(C(N)=O)c(N)c3c(-c3cccs3)c2C1	7%

tested on: Malme-3M; experiment: Growth inhibition of human Malme-3M cells assessed as cell growth at 10 uM incubated for 48 hrs by sulforhodamine B assay relative to control; type: functional; settings: read-out: Activity; summary of the method: as §2

SMILES	growth at 10 µM
CN1CCc2nc3sc(C(N)=O)c(N)c3c(-c3cccs3)c2C1	16%

tested on: UO-31; experiment: Growth inhibition of human UO-31 cells assessed as cell growth at 10 uM incubated for 48 hrs by sulforhodamine B assay relative to control; type: functional; settings: read-out: Activity; summary of the method: as §1

SMILES	growth at 10 µM
CN1CCc2nc3sc(C(N)=O)c(N)c3c(-c3cccs3)c2C1	11%
